Screening data (PubChem BioAssay)
SUMO1 PPI mod = SUMO1-SIM interaction modulation; P63165; SUMO1 binding to a labelled peptide, TR-FRET, 1 h; inhibition, % at 20 µM; 0.33% of 360,000 active; AID 602429; in the data active means inhibition above about 37%
STEP inh = blocks human striatal-enriched tyrosine phosphatase | AID 588621 | recombinant STEP, OMFP fluorogenic substrate, fluorescence | inhibition, % at 20 µM | 0.25% of 360,000 active | P54829;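 active means inhibition at 20 µM, scaled per plate between control wells, above about 37%, limit read from the data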;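 further: 0% = DMSO with enzyme and substrate and 100% = substrate only without enzyme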
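material = STEP tyrosine phosphatase | reagent = fluorogenic phosphatase substrate OMFP at 25 µM final | doses = single compound dose of 20 µM, 1% DMSO final | schedule = 20 min reaction, room temperature, in the dark | measured by = fluorescence, 480/540 nm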
Scp1 inh = blocks human Scp-1 phosphatase activity | Q9GZU7 | Recombinant Scp1, phosphopeptide, malachite green phosphate absorbance | inhibition, % at 20 µM | 0.88% of 340,000 active | AID 493091;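 active means inhibition above about 50% at 20 µM, limit read from the data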;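 further: plate controls were DMSO wells with enzyme for no effect and wells lacking enzyme for full effect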
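System: truncated SCP-1 phosphatase (76-261aa); medium: Tris acetate buffer pH 5.5 with MgCl2 and Tween-20; incubation: 45 min room-temperature reaction, 5 min colour, 30 min stabiliser; compound: single 20 µM dose, 1% DMSO; reagent: Phosphorylated 17-residue peptide substrate; read-out: % inhibition at 20 µM; technique: colorimetric free-phosphate detection, absorbance 630 nm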
DNMT1 block = inhibitors of human DNMT1; P26358; DNMT1 molecular beacon, Hinp1I cleavage, fluorescence; inhibition (reported as % activation of signal), % at 10 µM; 0.83% of 360,000 active; AID 588458; in the data active means inhibition above about 50%
LMPTP block = blocks human LMPTP phosphatase. P24666. recombinant LMPTP-A, OMFP fluorogenic substrate, fluorescence intensity. inhibition, % at 20 µM. 0.22% of 360,000 active;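 active means compounds that cut the enzyme signal by at least half of the control window in the single-dose screen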;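 further: plate controls were DMSO wells with enzyme plus substrate for no effect and substrate without enzyme for full effect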
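Test system – LMPTP-A enzyme · Amount – LMPTP-A at 0.625 nM final in the reaction · Buffer or medium – Bis-Tris pH 6.0, DTT, detergent · Reagent – OMFP 400 µM · Doses – single 20 µM dose · Schedule – reaction 50 min, room temperature, dark · Detection – fluorescence intensity of OMFP turnover product · Evaluation – percent inhibition versus substrate-only and uninhibited controls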
Beacon interf DR = counter-screen for DNMT1 inhibitors: spectral interference, dose response. shares compounds with DNMT1 block. molecular beacon fluorescence. IC50, µM. 200 tested, under 10 active; call rule not given here
DNMT1 confirm = DNMT1 inhibition confirmation, single concentration. DNMT1 molecular beacon HinP1I cleavage, fluorescence. 8% of 2,300 active. inhibition, % at 10 µM. shares compounds with DNMT1 block. AID 602385;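 active means average inhibition of at least 30% in the single-concentration confirmation test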
Beacon interf = shows spectral interference in the DNMT1 beacon assay | shares compounds with DNMT1 block | DNMT1 molecular beacon spectral interference counterscreen, fluorescence 485/520 | activation (fluorescence interference), % at 10 µM | 1% of 2,300 active | AID 602387;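 active means activation of at least 30% at 10 µM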;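 further: DNMT1 catalytic domain with a HinP1I cleavage step and a FAM/dabcyl DNA beacon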
The depositor's hits bear a star; . = not tested or not shown. An excerpt weighted towards active compounds, which were near 1.7% of everything screened.

SMILES	SUMO1 PPI mod	STEP inh	Scp1 inh	DNMT1 block	LMPTP block	DNMT1 confirm	Beacon interf	others
Nc1ccc2c(c1)[nH]c(=O)c1ccccc12	-3.0	1.8	-0.3	80.0*	-0.2	5.6	1.2
CC(NC(=O)CNC(=O)c1cccs1)c1cccc(C(F)(F)F)c1 (stereo unspecified)	1.2	2.5	7.1	5.7	-0.6	.	.
O=C(/C=C/c1ccc([N+](=O)[O-])cc1)/C=C/c1ccco1	12.3	6.5	.	91.3*	20.0	4.7	3.3
CCN1C(=O)/C(=C/c2cn(-c3ccccc3)nc2-c2cccnc2)SC1=S	2.2	1.3	1.9	61.0*	-0.9	3.7	1.1
CC1CCCCN1S(=O)(=O)c1ccc(S(=O)(=O)N2CCN(c3ccc(F)cc3)CC2)cc1 (stereo unspecified)	2.0	0.6	-4.0	52.5*	-3.4	3.1	3.2
O=[N+]([O-])c1cccc(-c2c(-c3ccccc3)ncc3cc(F)ccc23)c1	-16.7	3.6	1.2	-4.1	1.3	.	.
CC(/C=C1\N=C(SCc2ccccc2)SC1=O)=C\c1ccccc1	0.0	6.2	3.2	80.0*	1.7	1.4	-0.5
CCOC(=O)c1ccccc1NC(=O)Cc1ccc(OC)c(S(=O)(=O)N2CCOCC2)c1	9.4	-5.8	3.3	2.0	-1.1	.	.
Nc1cc2c(cc1[N+](=O)[O-])OCCO2	-31.3	1.1	-3.9	0.0	1.1	.	.
COCCNC(=S)Nc1ccc(N2CCOCC2)c(S(=O)(=O)Nc2ccc(Cl)cc2)c1	8.3	5.6	.	1.3	3.7	.	.
CC1=NN(c2ccccc2)C(=O)C1/C=C1\NC(=S)NC1=O (stereo unspecified)	32.6	4.9	1.9	90.5*	4.0	37.6*	-2.0	Beacon interf DR=>99
Cc1ccccc1Nc1nn2c(=O)c3ccccc3nc2s1	22.1	2.5	-20.1	-5.3	0.8	.	.
Cc1noc(C)c1S(=O)(=O)N(CC(=O)NCCc1ccccc1)c1ccc(C(C)C)cc1	-1.4	-0.8	-9.1	-0.8	2.1	.	.
Cc1ccc(NC(=O)CN2C(=O)S/C(=C/c3ccc(-c4cc(C(=O)O)ccc4C)o3)C2=O)cc1C	25.9	9.7	72.5*	111.0*	23.5	117.6*	-0.3	Beacon interf DR=>99
c1ccc(Cn2c(SCc3nc4ccccc4s3)nnc2-c2ccco2)cc1	36.5	10.9	25.7	103.5*	36.7	1.1	6.0
Cc1csc2ncc(C(=O)Nc3cccc(C(F)(F)F)c3)c(=O)n12	-1.7	-1.6	-9.8	68.0*	0.8	3.5	2.6
CCCCCCCCCn1c2c(c(=N)c3c1CCC3)CCC2	-1.0	5.9	17.2	17.9	4.8	.	.
CCOC(=O)/C=C1\CC(C(=O)OCC)Oc2ccccc21 (stereo unspecified)	-6.8	-1.8	1.3	4.4	-1.7	.	.
CC1=NN(c2ccccc2)C(=O)C1C=Nc1ccccc1O (stereo unspecified)	-16.0	3.1	-15.5	-0.3	2.9	.	.
CCOC(=O)C1CCN(C(=O)c2cc(C)n(C(C)(C)C)n2)CC1	-2.7	-0.1	-2.6	-8.7	-0.9	.	.
O=C(COC(=O)c1ccccc1Cl)NCc1ccco1	6.0	2.6	39.8	84.6*	12.2	9.6	4.5
O=C(CCCc1ccccn1)c1cccc2ccccc12	-19.1	-1.0	-3.9	-7.6	0.3	.	.
CC(C)=CCC1=C(OCC(=O)O)C(=O)c2ccccc2C1=O	26.7	8.5	-4.2	70.6*	6.0	-4.0	1.1
CC(c1ccccc1)N1C(=O)c2cccnc2C1=O (stereo unspecified)	-10.2	-1.4	-4.7	1.1	-2.6	.	.
CC(=O)Nc1ccc(S(=O)(=O)Nc2nc3ccccc3nc2Nc2ccc(C(=O)O)c(O)c2)cc1	56.8*	12.3	87.2*	77.5*	7.7	4.4	13.3
SMILES	SUMO1 PPI mod	STEP inh	Scp1 inh	DNMT1 block	LMPTP block	DNMT1 confirm	Beacon interf	others
Cc1ccc(S(=O)(=O)NCCC(=O)NC2CCCCC2C)cc1 (stereo unspecified)	0.5	2.7	-7.3	0.2	-1.1	.	.
O=C1NC(=Nc2ccc3ccccc3c2)S/C1=C/c1ccco1	2.6	0.2	18.2	67.2*	25.6	3.2	-2.4
Cc1nc2c(=O)[nH]c(=S)[nH]c2[nH]c1=O	54.7*	2.1	95.7*	78.9*	0.4	1.9	-1.8
CCSC1=N/C(=C\c2ccc3c(c2)OCO3)C(=O)S1	-10.0	-0.1	-4.2	3.0	1.6	.	.
Cc1c(C)c2cc(Cl)c(OCC(=O)Nc3ccccn3)cc2oc1=O	70.5*	-1.9	.	64.5*	-0.5	2.7	3.7
c1ccc(-c2cn3ccccc3n2)cc1	0.0	-0.9	-3.8	2.7	3.4	.	.
COCc1ccc(C(=O)NC2CC(C)(C)Cc3c2cnn3-c2ccc(OC)cc2)o1 (stereo unspecified)	1.8	-0.9	-1.4	0.0	-0.7	.	.
O=C(CCN=C1NS(=O)(=O)c2ccccc21)NCc1ccccc1F	-23.6	-2.8	-21.0	-7.4	-7.2	.	.
COCCNc1nnc(Cc2ccc(OC)c(OC)c2)c(=O)[nH]1	-4.3	-1.3	4.2	2.7	-1.2	.	.
Cc1ccc(/C=C/C(=O)N2CCc3ccccc32)o1	-3.2	4.0	52.3*	86.5*	2.2	8.4	1.6
COC(=O)c1ccc(-c2csc(NC(=O)C3=COCCO3)n2)cc1	-8.1	1.2	-6.0	-1.1	2.5	.	.
Cc1ccc(C)c(SCC(=O)NC(=O)NC2CCCC2)c1	-2.1	-1.1	-0.7	74.4*	1.2	1.7	2.7
Cc1cc(C)n(-c2nnc3c4ccccc4n(C)c3n2)n1	-13.4	-4.5	-0.7	-4.7	0.4	.	.
O=C(/C=C/c1ccco1)c1cccc([N+](=O)[O-])c1	6.1	1.6	29.9	61.7*	13.8	2.9	2.1
CCOc1cc(/C=C2\C(=O)N(c3nc(-c4ccc(Br)cc4)cs3)N=C2c2ccccc2)ccc1O	21.3	3.9	-16.1	95.6*	10.3	92.8*	-4.9	Beacon interf DR=>99
Cc1ccc(S(=O)(=O)N(C)c2ccc(OC(C)C(=O)N(C)c3ccccc3)cc2)cc1 (stereo unspecified)	-1.7	0.9	-9.6	78.6*	1.3	0.3	4.0
CCN(CC)C(=O)c1cccc(-c2csc(C(O)c3ccc(F)c(F)c3)n2)c1 (stereo unspecified)	-10.7	-0.3	.	1.1	1.7	.	.
O=C(O)c1cc([N+](=O)[O-])ccc1Oc1ccccc1	-17.6	-1.1	-0.3	-2.6	-2.6	.	.
Cc1cc(C)cc(NC(=O)c2ccc(NC(=O)c3ccco3)cc2)c1	2.9	-0.7	-10.5	-3.8	2.5	.	.
Cc1csc2c(=O)sc(NC(=O)c3ccco3)nc12	-21.3	8.8	6.3	0.1	24.5	.	.
